Test results from ChEMBL document CHEMBL1141283, “Benzaldehyde derivatives from Sarcodontia crocea” (2007).
In brackets after ≈: the same amount, converted by molar mass.

Legend:
Type in all cases: functional
[1] = system: Bacillus subtilis; assay: Antibacterial activity against Bacillus subtilis IMI347329 by microdilution method
Procedure, shortened: (§1)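 Broth microdilution with two-fold (×2) dilution series of compounds from 1.56 to 800 µg/mL, four replicates per concentration per test strain; MIC taken as the lowest concentration inhibiting growth. Nystatin (fungi) and chloramphenicol (bacteria) were run as positive controls over the same concentration range.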

[2] = system: Pseudomonas syringae; assay: Antibacterial activity against Pseudomonas syringae IMI347448 by microdilution method
Procedure, shortened: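 Two-fold broth microdilution MIC, four replicates per concentration per strain, over 1.56 to 800 µg/mL. Chloramphenicol served as the antibacterial positive control across the same concentration range.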

[3] = system: Botrytis cinerea; assay: Antifungal activity against Botrytis cinerea IMI160282 by microdilution method; procedure, shortened: as §1
[4] = system: Cladosporium herbarum; assay: Antifungal activity against Cladosporium herbarum IMI300461 by microdilution method; procedure, shortened: as §1
[5] = system: Eurotium amstelodami; assay: Antifungal activity against Eurotium amstelodami FC1021 by microdilution method; settings: Aspergillus amstelodami; procedure, shortened: as §1
[6] = system: Plenodomus lingam; assay: Antifungal activity against Leptosphaeria maculans IMI266355 by microdilution method; procedure, shortened: as §1

Compound | MIC [1] [µg/mL] | MIC [2] [µg/mL] | MIC [3] [µg/mL] | MIC [4] [µg/mL] | MIC [5] [µg/mL] | MIC [6] [µg/mL]
O=C(N[C@H](CO)[C@H](O)c1ccc([N+](=O)[O-])cc1)C(Cl)Cl [CHLORAMPHENICOL] | 6.25 (≈ 19.3 µM) | 3.13 (≈ 9.69 µM) |  |  |  | 
NYSTATIN |  |  | 50 | 25 | 50 | 100
O=Cc1ccc(C2COC(=O)C2)cc1 (stereo not drawn) | > 800 | 400 (≈ 2100 µM) | 200 (≈ 1050 µM) | 400 (≈ 2100 µM) | 200 (≈ 1050 µM) | 400 (≈ 2100 µM)
O=Cc1ccc(-c2ccoc2)cc1 | 800 (≈ 4650 µM) | 200 (≈ 1160 µM) | 200 (≈ 1160 µM) | 200 (≈ 1160 µM) | 100 (≈ 581 µM) | 200 (≈ 1160 µM)
